Test results published in ChEMBL document CHEMBL1154054, “Novel 4-(morpholin-4-yl)-N'-(arylidene)benzohydrazides: synthesis, antimycobacterial activity and QSAR investigations” (Eur J Med Chem, 2009).

Tests used:
Format in all cases: functional
[1] = system: Mycobacterium tuberculosis; test: Antimycobacterial activity against multidrug resistant Mycobacterium tuberculosis at 10 ug/ml after 72 hrs by LRP assay
Summary of the method: (§1)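 Luciferase reporter phage assay on M. tuberculosis (H37Rv, or clinical isolates resistant to S, H, R and E). Each sample had two drug-free controls and four drug concentrations, incubated 72 h at 37 °C. High-titer phAE129 phage plus 0.1 M CaCl₂ was added, then 4 h at 37 °C. Equal volume D-luciferin (0.3 mM, pH 4.5 citrate) was added; RLU integrated 10 s, duplicate mean; % RLU reduction vs control.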

[2] = system: Mycobacterium tuberculosis; test: Antimycobacterial activity against multidrug resistant Mycobacterium tuberculosis at 0.5 ug/ml after 72 hrs by LRP assay; summary of the method: as §1
[3] = system: Mycobacterium tuberculosis; test: Antimycobacterial activity against multidrug resistant Mycobacterium tuberculosis at 5 ug/ml after 72 hrs by LRP assay; summary of the method: as §1
[4] = system: Mycobacterium tuberculosis; test: Antimycobacterial activity against multidrug resistant Mycobacterium tuberculosis at 0.05 ug/ml after 72 hrs by LRP assay; summary of the method: as §1

| Structure (SMILES) | Activity [1] [%] | Activity [2] [%] | Activity [3] [%] | Activity [4] [%] |
| --- | --- | --- | --- | --- |
| Cc1ccc(/C=N/NC(=O)c2ccc(N3CCOCC3)cc2)cc1 | 91.37 | 87.24 | 90.83 | 48.49 |
| COc1cc(/C=N/NC(=O)c2ccc(N3CCOCC3)cc2)cc(OC)c1OC | 90.24 | 96.88 | 90.29 | 35.83 |
| O=C(N/N=C1\C=CCO1)c1ccc(N2CCOCC2)cc1 | 93.72 | 86.92 | 92.52 | 58.54 |
| O=C(N/N=C/c1ccc(F)cc1)c1ccc(N2CCOCC2)cc1 | 95.09 | 86.33 | 93.28 | 83.22 |
| O=C(N/N=C/c1ccc(O)cc1)c1ccc(N2CCOCC2)cc1 | 88.45 | 73.58 | 88.08 | 43.92 |
| COc1ccc(/C=N/NC(=O)c2ccc(N3CCOCC3)cc2)cc1 | 90.36 | 82.97 | 89.33 | 56.53 |
| O=C(N/N=C/c1cccc([N+](=O)[O-])c1)c1ccc(N2CCOCC2)cc1 | 88.86 | 87.17 | 90.07 | 29.92 |
| O=C(N/N=C/c1ccc(Cl)cc1)c1ccc(N2CCOCC2)cc1 | 94.29 | 89.91 | 91.19 | 67.15 |
| O=C(N/N=C\C=C\c1ccccc1)c1ccc(N2CCOCC2)cc1 | 92.1 | 85.67 | 91.61 | 55.7 |
| CN(C)c1ccc(/C=N/NC(=O)c2ccc(N3CCOCC3)cc2)cc1 | 95.02 | 90.72 | 93.18 | 48.14 |
| NNC(=O)c1ccncc1 [ISONIAZID] | 94.7 | 89.6 | 95.85 | 84.37 |
